Published values collected from several papers.
Lines come from different studies, so protocols differ.
Target: Serine/threonine-protein kinase Nek2 (NEK2, Homo sapiens, UniProt P51955)
Sequence (P51955 1-445, as in one of the studies): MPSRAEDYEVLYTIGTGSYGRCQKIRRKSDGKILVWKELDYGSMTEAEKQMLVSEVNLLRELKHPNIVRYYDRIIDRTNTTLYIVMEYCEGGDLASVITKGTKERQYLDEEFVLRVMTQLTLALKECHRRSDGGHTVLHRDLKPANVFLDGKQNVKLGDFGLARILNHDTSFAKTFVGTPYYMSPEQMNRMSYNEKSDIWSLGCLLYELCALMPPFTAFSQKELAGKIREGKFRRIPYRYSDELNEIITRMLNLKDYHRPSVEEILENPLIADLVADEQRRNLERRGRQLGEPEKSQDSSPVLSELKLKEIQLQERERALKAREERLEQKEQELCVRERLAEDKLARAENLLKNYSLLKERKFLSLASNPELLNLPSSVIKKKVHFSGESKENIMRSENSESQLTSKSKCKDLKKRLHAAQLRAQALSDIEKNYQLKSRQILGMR

| SMILES | read-out | technique | concentration | remaining binding [%] |
| --- | --- | --- | --- | --- |
| O=C(c1ccc(Nc2ncc(Cl)c(-c3ccc(Cl)s3)n2)cc1)N1CCC(N2CCCC2)CC1 | binding | competition with immobilised ligand | 1 µM | 65 |
| NS(=O)(=O)c1cc(NC(=O)C2(c3ccccc3Cl)CC2)ccc1Oc1cccc(Cl)c1 | cell-free assay | competition with immobilised ligand | 1 µM | 86 |
| CN(C)c1nccc(-c2cnc3ncccn23)n1 | binding | – | 1 µM | 93 |
| O=C(c1ccc(Nc2nccc(-c3cc4ccccc4s3)n2)cc1)N1CCC(N2CCCC2)CC1 | binding | competition with immobilised ligand | 1 µM | 95 |
| C[C@H](c1ccnc(Nc2nc3ccc(-c4cc(N(C)C)ncn4)cc3[nH]2)c1)N1CCN(C(=O)CC(F)(F)F)CC1 | cell-free assay | competition with immobilised ligand | 0.1 µM | 100 |
| CC1CCCN1c1nccc(-c2cnn3ncccc23)n1 (centres unmarked) | binding | – | 1 µM | 100 |
| Cn1nc(C(F)(F)F)cc1-c1cnc(N2CCc3cc(S(=O)(=O)Nc4c(F)cc(Cl)cc4F)cc(N4CCCC4=O)c32)nc1 | cell-free assay | competition with immobilised ligand | 1 µM | 100 |
| O=C(NCC1CCOCC1)c1n[nH]cc1NC(=O)c1c(F)cccc1F | binding | competition with immobilised ligand | 1 µM | 87 |
| c1cnn2ncc(-c3ccnc(N4CCC45COC5)n3)c2c1 | binding | – | 1 µM | 95 |
| FC(F)(F)Oc1cccc(-c2cnc3ccc(-c4ccncc4)nn23)c1 | cell-free assay | competition with immobilised ligand | 5 µM | 74 |
| O=C(Nc1cccnn1)N1CC(C/C=C/c2cncc(Oc3ccc(C(F)(F)F)cn3)n2)C1 | cell-free assay | competition with immobilised ligand | 1 µM | 100 |
| CCN1CCN(Cc2ccc(C(=O)Nc3ccc(C)c(Oc4ccc5c(c4)CC(=O)N5)c3)cc2C(F)(F)F)CC1 | binding | competition with immobilised ligand | 1 µM | 100 |
| CNC(=O)Nc1ccc2c(c1)[C@@]1(CC2)OC(=O)N(CC(=O)N(Cc2ccc(F)cc2)[C@@H](C)C(F)(F)F)C1=O | cell-free assay | competition with immobilised ligand | 1 µM | 100 |
| C[C@@H]1CCN(c2nccc(-c3cnn4ncccc34)n2)C1 | binding | – | 1 µM | 87 |
| COc1cnc(Nc2cccc(S(N)(=O)=O)c2)nc1N1CCN(c2ccccc2)C(=O)C1 | binding | competition with immobilised ligand | 1 µM | 98 |
| c1cncc(-c2cccc(Nc3nccc(NC4CCCCC4)n3)c2)c1 | binding | competition with immobilised ligand | 10 µM | 97 |
| COc1ccnn2ncc(-c3ccnc(N(C)C)n3)c12 | binding | – | 1 µM | 92 |
| O=C(NCCCN1CCOCC1)c1ccc(Nc2nccc(-c3cc4ccccc4s3)n2)cc1 | binding | competition with immobilised ligand | 1 µM | 94 |
| N[C@H]1CCN(c2nccc(-c3cnn4ncccc34)n2)C1 | binding | – | 1 µM | 100 |
| CCCCN(CCCC)C(=O)CN1C[C@@H](c2cc(OC)c3c(c2)OCO3)[C@H](C(=O)O)[C@H]1CC(C)(C)CCC | cell-free assay | competition with immobilised ligand | 1 µM | 98.7 |
